Published values pooled from the literature.
Protocols differ between the studies behind these lines.
Target: Serine/threonine-protein kinase haspin (HASPIN, Homo sapiens, UniProt Q8TF76)
One construct used (Q8TF76 1-798): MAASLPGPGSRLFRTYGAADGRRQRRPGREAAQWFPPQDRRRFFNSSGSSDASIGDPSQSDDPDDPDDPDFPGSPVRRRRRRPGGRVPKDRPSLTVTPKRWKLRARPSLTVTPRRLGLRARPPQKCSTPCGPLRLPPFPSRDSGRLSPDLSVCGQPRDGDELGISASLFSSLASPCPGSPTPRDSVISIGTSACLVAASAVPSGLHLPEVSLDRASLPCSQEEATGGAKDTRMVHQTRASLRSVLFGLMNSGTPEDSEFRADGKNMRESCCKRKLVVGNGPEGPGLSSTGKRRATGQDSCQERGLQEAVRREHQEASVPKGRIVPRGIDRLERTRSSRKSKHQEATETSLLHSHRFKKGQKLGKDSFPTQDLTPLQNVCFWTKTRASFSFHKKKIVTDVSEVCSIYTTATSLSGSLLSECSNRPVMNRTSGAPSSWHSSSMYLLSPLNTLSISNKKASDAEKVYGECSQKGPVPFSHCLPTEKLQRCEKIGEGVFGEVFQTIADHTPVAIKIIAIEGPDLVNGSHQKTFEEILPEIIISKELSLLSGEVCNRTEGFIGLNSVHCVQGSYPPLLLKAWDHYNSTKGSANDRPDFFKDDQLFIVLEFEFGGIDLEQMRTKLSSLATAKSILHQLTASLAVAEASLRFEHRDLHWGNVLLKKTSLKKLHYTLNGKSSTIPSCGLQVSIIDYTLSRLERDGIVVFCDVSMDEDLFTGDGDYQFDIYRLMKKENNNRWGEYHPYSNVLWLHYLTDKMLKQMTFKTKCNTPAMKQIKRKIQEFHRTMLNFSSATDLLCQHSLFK

The remaining binding of `COc1ccc2c(O[C@@H]3C[C@H]4C(=O)N[C@]5(C(=O)O)CC5/C=C\CCCCC[C@H](NC(=O)OC5CCCC5)C(=O)N4C3)cc(-c3csc(NC(=O)C(C)C)n3)nc2c1C` (stereo partly shown) is reported as 97% (cell-free assay; competition with immobilised ligand; 1 µM).
`CC(C)(O)[C@H]1CC[C@H](Nc2ccc3ncc(-c4cccc(C(F)(F)F)c4)n3n2)CC1` gave a remaining activity of 15.4% (enzyme activity; inhibitor; 1 µM).
`Cn1cncc1C1=CN(c2ncnc3[nH]cnc23)CCS1` gave an inhibition of 88.4% (enzyme activity; inhibitor; radiometric; 2 µM).
`CCN(CC)c1ccc(C2=NNC(=O)CC2C)cc1[N+](=O)[O-]` (stereo not shown) gave a remaining activity of 106% (enzyme activity; inhibitor; 10 µM).
With `COc1cc2nccc(Oc3ccc(NC(=S)NC(=O)c4ccccc4C)cc3)c2cc1OC` the remaining activity was 95.9% (enzyme activity; inhibitor; 0.5 µM).
The remaining binding of `CC1=C(C#N)C(c2ccc3c(c2)c(NC(=O)c2ccccc2C)nn3C)C(C#N)=C(C)N1` is reported as 71% (cell-free assay; competition with immobilised ligand; 1 µM).
`N#CCCc1ccc2c(c1)-c1[nH]c3ccc([N+](=O)[O-])cc3c1CC(=O)N2` has a remaining signal of 110% (cell-free assay; 0.5 µM).
The remaining binding of `O=C(Nc1ccc(Oc2ccc(F)cc2)cc1)N1CCc2ncccc2[C@H]1c1ccc(F)cc1` is reported as 85% (cell-free assay; competition with immobilised ligand; 1 µM).
`CCCOc1ccc(OC)c(F)c1C(=O)c1ccc(C(=O)N[C@@H]2CNC[C@H]2NC(=O)c2ccc3[nH]ncc3c2)cc1` gave a remaining activity of 22% (enzyme activity; inhibitor; 10 µM).
`CNCc1ccccc1-c1csc([C@@H](C)Nc2nc(C)nc3cc(OC)c(OC)cc23)c1` has a remaining binding of 98% (cell-free assay; competition with immobilised ligand; 1 µM).
For `Cc1ccc(Nc2nccc(N(C)c3ccc4c(C)n(C)nc4c3)n2)cc1S(N)(=O)=O`, the inhibition was 8% (enzyme activity; inhibitor; 10 µM).
For `Cc1ccc(C(=O)Nc2ccc(CN3CCN(C)CC3)c(C(F)(F)F)c2)cc1C#Cc1cnc2cccnn12`, the remaining activity was 86% (enzyme activity; 23.5 nM).
`COc1cc(-c2cc(-c3ccc(N4CCNCC4)cc3)cnc2C)cc(OC)c1OC` has an inhibition of 3% (enzyme activity; inhibitor; 1 µM).
For `Cn1cnc(Br)c1C1=CN(c2ncnc3[nH]cnc23)CCS1`, the inhibition was 88.8% (enzyme activity; inhibitor; radiometric; 2 µM).
For `C[C@@H]1CN(c2cc(-c3nn(C)c4ccc(OC5(C)CC5)cc34)ncn2)C[C@H](C)O1`, the remaining binding was 99% (cell-free assay; competition with immobilised ligand; 1 µM).
For `CN1CCN(C(=O)c2ccc3cc(CCNc4ccnc5ccc(C#N)cc45)ccc3c2)CC1`, the inhibition was greater than 35% (cell-free assay; competition with immobilised ligand; 2 µM).
`O=c1c2ccccc2[nH]c(=S)n1CCN1CCC(=C(c2ccc(F)cc2)c2ccc(F)cc2)CC1` has a remaining activity of 95.4% (enzyme activity; inhibitor; 0.5 µM).
`CC(=O)Nc1c(C(C)=O)c(=O)n(C)c2nc(-c3ccc(Cl)cc3Cl)c(-c3ccc(Cl)cc3)cc12` has a remaining binding of 100% (cell-free assay; competition with immobilised ligand; 1 µM).
With `O=C(Nc1cnn(-c2csc(C(=O)NC3COC3)c2)c1)Nc1ccccc1Cl` the remaining activity was 112% (enzyme activity; inhibitor; 5 µM).
The remaining signal of `O=C1NC(=O)c2cc(Nc3ccc(F)cc3)c(Nc3ccc(F)cc3)cc21` is reported as 95.1% (cell-free assay; 0.5 µM).
The inhibition of `CNC(=O)c1cc(Oc2ccc(NC(=O)Nc3ccc(Cl)c(C(F)(F)F)c3)cc2)ccn1` is reported as 8% (enzyme activity; inhibitor; 0.3 µM).
`CCCCN(CCCC)C(=O)CN1C[C@@H](c2cc(OC)c3c(c2)OCO3)[C@H](C(=O)O)[C@H]1CC(C)(C)CCC` has a remaining binding of 100% (cell-free assay; competition with immobilised ligand; 1 µM).
With `CC(C)(C)c1nc(-c2cccc(NS(=O)(=O)c3c(F)cccc3F)c2F)c(-c2ccnc(N)n2)s1` the remaining activity was 147% (enzyme activity; inhibitor; radiometric; 1 µM).
For `COc1ccc(C(=O)Nc2sc3c(c2C(N)=O)CCCC3)cc1OC`, the remaining activity was 82.8% (enzyme activity; inhibitor; 0.5 µM).
The inhibition of `CN1CC(Oc2cnc(C#N)cc2-c2ccn3nc(NC(=O)C4CC4)cc3c2)C1` is reported as 3% (enzyme activity; inhibitor; 1 µM).
